Assay results of several laboratories.
Protocols differ between the studies behind these lines.

SMILES | tested on | test | test system | setting | quantity | result
CC(C=CC(O)=C1C(=O)CNC1=O)=CC(C)C1OC2(C)OC(C(O)C=C2C)C1C (stereo not shown) | Bacillus anthracis | microbial growth | 34F2 | – | MIC | 25 µM
CC1=NN(CNc2c(O)c(S(=O)(=O)O)cc3ccccc23)C(=O)C1=NNn1c(-c2ccccc2)nc2ccccc2c1=O | Vibrio cholerae | microbial growth, broth dilution | – | 24 h | MIC | 83.7 µM
CC(C)[C@H](N)C(=O)OCCCCCn1cnc2nc(NCc3ccc(Cl)c(Cl)c3)[nH]c(=O)c21 | Bifidobacterium | microbial growth, agar dilution | – | 48 h | MIC | 32 µg/mL
CCCCCCCC/C=C\CCCCCCCCNC(=O)CP(=O)(O)O | Bacillus anthracis | microbial growth | STERNE34F2 | – | MIC | 0.1 µg/mL
O=C1NN=C(N=Cc2ccccc2)C1=NNn1c(-c2ccccc2)nc2ccccc2c1=O | Vibrio cholerae | microbial growth, broth dilution | – | 24 h | MIC | 114 µM
COc1ccc2cc1Oc1cc(ccc1OC)CCC(N[C@@H]1CCCc3ccccc31)CCCC2 (stereo partly shown) | Streptococcus pyogenes | microbial growth, broth dilution | ATCC700294 | – | MIC | > 100 µg/mL
CCCCCCCCCCCCCCCC(=O)NS(=O)(=O)Oc1ccc(OC)cc1 | Bacillus anthracis | microbial growth | STERNE34F2 | – | MIC | 3.12 µg/mL
CN[C@@H]1[C@H](O)[C@H](NC)[C@H]2O[C@@]3(O)C(=O)C[C@@H](C)O[C@H]3O[C@@H]2[C@H]1O | Bacillus anthracis | microbial growth | STERNE34F2 | – | MIC | 25 µg/mL
CN[C@H](CC(C)C)C(=O)N[C@H]1C(=O)N[C@@H](CC(N)=O)C(=O)N[C@H]2C(=O)N[C@H]3C(=O)N[C@H](C(=O)N[C@H](C(=O)O)c4cc(O)cc(O)c4-c4cc3ccc4O)[C@H](O)c3ccc(c(Cl)c3)Oc3cc2cc(c3O[C@@H]2O[C@H](CO)[C@@H](O)[C@H](O)[C@H]2O[C@H]2C[C@](C)(N)[C@H](O)[C@H](C)O2)Oc2ccc(cc2Cl)[C@H]1O | Bifidobacterium | microbial growth, agar dilution | – | 48 h | MIC | 2 µg/mL
OC[C@H]1O[C@@H](n2cnc3c(NC4CCCC4)ncnc32)[C@H](O)[C@@H]1O | – | MES seizures | rat | intraperitoneal | ED50 | 6.7 mg/kg
CCCC(=O)CP(=O)(O)O | Bacillus anthracis | microbial growth | STERNE34F2 | – | MIC | 100 µg/mL
CCOC(=O)Nc1ccc(NCc2ccc(F)cc2)cc1N | – | MES seizures | rat | oral | ED50 | 12.1 mg/kg
CCCCCCCCCC#CCCCCC(=O)O | Leishmania infantum | parasite growth | – | promastigote | EC50 | 102 µM
COc1ccc(OS(=O)(=O)NC(=O)CCCCc2ccccc2)cc1 | Bacillus anthracis | microbial growth | STERNE34F2 | – | MIC | 200 µg/mL
O=C1NN=C(N=Cc2ccccc2O)C1=NNn1c(-c2ccccc2)nc2ccccc2c1=O | Vibrio cholerae | microbial growth, broth dilution | – | 24 h | MIC | 55.4 µM
CCCCCCCCCCCCCCCC(=O)CP(=O)(O)O | Bacillus anthracis | microbial growth | STERNE34F2 | – | MIC | 1.56 µg/mL
CC1=NN(CNc2ccccn2)C(=O)C1=NNn1c(-c2ccccc2)nc2ccccc2c1=O | Vibrio cholerae | microbial growth, broth dilution | – | 24 h | MIC | 55.2 µM
CC[C@H]1OC(=O)[C@H](C)[C@@H](O[C@H]2C[C@@](C)(OC)[C@@H](O)[C@H](C)O2)[C@H](C)[C@@H](O[C@@H]2O[C@H](C)C[C@H](N(C)C)[C@H]2O)[C@](C)(O)C[C@@H](C)C(=O)[C@H](C)[C@@H](O)[C@]1(C)O | Bacillus anthracis | microbial growth | 34F2 | – | MIC | 3.13 µM
C=CCCCCCCCCC(=O)C(F)(F)P(=O)(O)O | Bacillus anthracis | microbial growth | STERNE34F2 | – | MIC | > 200 µg/mL
